Screens (PubChem)
CYP2C19 activ – increases human CYP2C19 enzyme activity; 96,000 tested, under 10 active; AID 1025; activation factor at 5 µM; P33261; recombinant CYP2C19, luciferin-H EGE luminescence; active compounds read high; 0 = fully inhibited enzyme, 1 = untreated enzyme;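 active means activation factor of at least 2 at 5 µM in the primary screen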;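 further: 0 = wells with 2.5 mM tranylcypromine and 1 = vehicle-only wells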
CYP2C9 activ – activators of human CYP2C9 | recombinant CYP2C9, luciferin-H conversion, luminescence; active compounds read high; factor 1 = untreated enzyme, 0 = blocked | activation factor at 5 µM | hit rate 1.4% among 96,000;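 active means activation factor of 2 or more for CYP2C9 at a 5 µM dose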;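 further: 0 = sulfaphenazole-blocked wells and 1 = vehicle-only wells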
Target sequence (P11712 whole entry, looked up): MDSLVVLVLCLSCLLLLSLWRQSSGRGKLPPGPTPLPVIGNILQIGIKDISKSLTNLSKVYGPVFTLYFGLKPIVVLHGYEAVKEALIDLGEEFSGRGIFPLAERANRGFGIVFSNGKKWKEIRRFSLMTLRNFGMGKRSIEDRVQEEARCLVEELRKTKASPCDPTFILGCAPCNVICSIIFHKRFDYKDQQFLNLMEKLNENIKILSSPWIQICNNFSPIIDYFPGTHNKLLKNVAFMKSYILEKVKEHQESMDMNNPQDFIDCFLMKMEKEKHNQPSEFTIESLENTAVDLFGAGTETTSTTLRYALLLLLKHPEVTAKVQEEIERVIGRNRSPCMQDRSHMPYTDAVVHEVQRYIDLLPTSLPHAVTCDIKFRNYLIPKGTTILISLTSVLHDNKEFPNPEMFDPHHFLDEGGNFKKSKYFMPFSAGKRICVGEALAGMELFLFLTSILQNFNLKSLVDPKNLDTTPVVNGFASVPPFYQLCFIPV
tolC growth inh – E. coli tolC mutant growth inhibition | hit rate 2.2% among 65,000 | growth inhibition, % at 10 µM (by protocol) | E. coli BW25113 tolC mutant growth, OD615;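 active means growth inhibition at or above a cutoff equal to the mean over every tested compound plus 3 SD, cut at about 60% in these data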;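 further: growth measured after 20 h incubation at 37 °C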
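Test system: tolC-deleted E. coli BW25113 | Medium: LB with kanamycin 50 µg/mL | Compound dosing: Single concentration, 10 µM final per compound | Schedule: 37 °C, 20 h exposure | Measured by: OD at 615 nm | Evaluation: Percent growth inhibition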
CYP2C9 inh – human CYP2C9 inhibition | P11712 | CYP2C9 Supersomes, luciferin-H conversion, luminescence | inhibition, % at 5 µM | hit rate 20% among 96,000;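 active means blocking of liver enzyme CYP2C9 beyond about 50% at 5 µM, limit read from the data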
E coli WT exp – E. coli BW25113 growth inhibition, expanded screen. OD600 absorbance. growth inhibition, % at 100 µM. hit rate 0.15% among 98,000. AID 710;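 active means growth inhibition above about 50% at one test dose, limit read from the data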;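 further: growth measured after 20 h incubation at 37 °C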
CYP2C19 inhib – inhibitors of human CYP2C19; inhibition, % at 5 µM; P33261; CYP2C19 Supersomes, luciferin-H EGE luminescence, 30 min; hit rate 21% among 96,000;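 active means CYP2C19 inhibition above a set limit at 5 µM in the primary screen, cut at about 50% in these data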;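 further: plate controls were negative control wells for no effect and 2.5 mM tranylcypromine positive control for full effect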
* hit, by the source's call; x = no result shown. Compounds with a hit are over-represented: about 29% of the library has one in this group of screens.

SMILES	CYP2C19 activ	CYP2C9 activ	tolC growth inh	CYP2C9 inh	E coli WT exp	CYP2C19 inhib
COc1ccc(S(=O)(=O)NCC(=O)N(CC(=O)NCC2CCCO2)c2c(C)cccc2C)cc1 (stereo not drawn)	0.8	0.3	x	68*	-1	20
O=C(CC(c1ccc(F)cc1)c1ccco1)N1CCOCC1 (stereo not drawn)	0.3	1	-5	2	2	74*
CCOCCCNC(=O)c1cc2sc(Cl)cc2n1CC	0.5	0.8	17	22	1	52*
CCCCCn1c(SCC2CCCO2)nc2cc(C(=O)N3CCC(C(N)=O)CC3)ccc2c1=O (stereo not drawn)	0.6	0.5	6	53*	3	39
COc1ccc(NC(=O)CC2SC(=Nc3ccccc3)NC2=O)c(OC)c1 (stereo not drawn)	1.1	0.6	2	37	-3	-8
c1c2c(cc3sc(N4CCOCC4)nc13)OCO2	0.6	1	-9	3	6	42
C=CC(=O)NC(C)(C)Cc1ccccc1	0.7	1	x	4	-3	31
CC1CCCC2(C1)NC(=S)N(c1ccccc1)N2 (stereo not drawn)	0.6	0.8	x	21	3	42
CCOC(=O)c1cnc(SCC(=O)Nc2ccc3c(c2)OCCO3)nc1N	0.6	0.3	-8	69*	-15	38
O=C(NC1CC1)c1ccc(CSCc2cccc(F)c2)o1	0.6	0.7	11	27	0	40
CN(C)CCCOC(=O)C1c2ccccc2Oc2ccccc21	0.3	1.2	12	-23	-7	74*
COc1cccc(N2CCN(C(=O)NC3CCCCC3)CC2)c1	0.7	0.4	-3	56*	-2	30
Cc1cc(C)c[n+](-c2nc([O-])sc2C=O)c1	1	1	x	1	3	-2
Cc1nn(Cc2ccccc2Cl)c(C)c1N	0.3	0.9	-10	8	-3	75*
COc1cc(S(=O)(=O)N(C)C)ccc1F	x	x	-5	x	-8	x
Cc1cccc(CN2CCCC(C(=O)N3CCc4ccccc4C3)C2)c1 (stereo not drawn)	0.4	0.9	x	14	3	64*
CCN(CC)S(=O)(=O)c1ccc(NC(=O)COC(=O)c2ccc(-n3nc(C)cc3C)cc2)cc1	0.2	0.3	x	71*	-5	85*
O=C1c2ccccc2C(Nc2ccc(-c3nc4ccccc4[nH]3)cc2)N1Cc1ccco1 (stereo not drawn)	0.3	0.1	29	87*	-3	73*
Cc1ccc(CN(C(=O)c2cc3ccccc3oc2=O)C2CCS(=O)(=O)C2)cc1 (stereo not drawn)	0.9	0.7	x	29	-1	8
CCOc1cc(C2CC(=O)NC(SCC)=C2C#N)ccc1O (stereo not drawn)	0.7	0.7	-1	27	-5	33
COC(=O)CCCCCC(CCC(=O)OC)NC(C)=O (stereo not drawn)	1	0.9	-1	6	5	-1
O=C(COC(=O)C1CCC1)Nc1ccc(OC(F)F)cc1	0.1	0.9	-8	12	-10	86*
COc1cc(C(=O)NCCc2cn3ccc(C)cc3n2)cc(OC)c1OC	0.8	1	1	0	-1	20
Cc1cccc(N(CC(=O)N2CCCC2)S(=O)(=O)c2ccccc2)c1	0.4	0.3	5	73*	-4	58*
COc1ccc(-c2cc(C#N)nc(N3CCN(c4ccccc4)CC3)n2)cc1	0.8	0.8	x	22	-10	17
SMILES	CYP2C19 activ	CYP2C9 activ	tolC growth inh	CYP2C9 inh	E coli WT exp	CYP2C19 inhib
CC(=O)CC(C)(C)n1nnc(-c2ccccc2)n1	0.4	0.9	-1	12	-1	62*
O=C(CCc1ccccc1)Nc1cccc(NC(=O)CCc2ccccc2)c1	0.5	0.1	x	88*	1	45
Cc1ccc(NC(=O)COc2ccccc2CNC(C)(C)CC(C)(C)C)cc1	0.5	0.9	x	6	16	46
S=C1N(c2ccccc2)C(c2ccc(Cl)cc2)N2CCCN12 (stereo not drawn)	0.4	0.6	x	44	-2	63*
COc1ccc(C2C(C(=O)N3CCCC3)c3cc(OC)c(OC)cc3C(=O)N2C)cc1 (stereo not drawn)	0.9	0.9	-1	14	1	6
COc1ccc(NC(=O)CSc2nc(C)cc(C)n2)cc1	0.1	1	x	-3	6	87*
CCOc1ccccc1-n1nnnc1SCC(=O)NC(=O)NCc1ccco1	0.2	0.7	11	27	1	79*
Cc1c(C(=O)N2CCCC2)sc(NC(=O)c2cccs2)c1C#N	0.9	0.1	8	94*	1	8
CCN1C=C(Cc2cccs2)C2=C(C1)C(c1cccs1)C(C#N)=C(N)O2 (stereo not drawn)	0.7	0.4	10	56*	-1	31
CSc1ccccc1-c1nnc(-c2ccccc2)o1	1	2.4*	x	-136	-6	3
CCCCN(CC)c1nc(-c2ccncc2)nc2ccccc12	0	0.1	x	94*	13	96*
CC(Sc1nnc(CNc2cccc3ccccc23)n1-c1ccccc1)C(=O)N/N=C/c1ccco1 (stereo not drawn)	0.8	0.9	x	13	4	15
CCOC(=O)c1c(C)nc2sc3c(=O)n(-c4ccc(C(C)=O)cc4)nnc3c2c1-c1ccc(OC)cc1	0.4	0.5	x	48	-16	59*
CCc1ccc2[nH]c(=O)c(C(c3nnnn3Cc3ccco3)N3CCC(C)CC3)cc2c1 (stereo not drawn)	0.4	0.6	x	38	-2	60*
COc1ccccc1N1CCN(C(CNS(=O)(=O)c2ccc(C)cc2)c2cccnc2)CC1 (stereo not drawn)	0.4	0.8	5	18	2	58*
COc1cc(C)c(S(=O)(=O)N2CCOCC2)cc1C(C)C	0.5	0.9	10	10	3	53*
O=c1nc(/C=C/c2cc([N+](=O)[O-])ccc2Cl)cc(C(F)(F)F)[nH]1	1	0.2	x	81*	2	-3
Cc1ccccc1Oc1ncccc1C(=O)/C(C#N)=C/N(C)C	0.7	1	x	1	-6	35
Cc1nc2ccccc2c(=O)n1NC(=O)c1c(O)c2ccccc2n(C)c1=O	0.9	1	48	3	x	13
COc1cc(C(N)=O)ccc1OCc1ccccc1	1	0.7	-9	28	-2	4
O=S(=O)(NC1=NCCC1)c1cccs1	0.9	1.1	-5	-7	5	8
CCCNS(=O)(=O)c1ccc(NC(=O)c2cccnc2)cc1	0.6	0	x	98*	-1	38
